Measurements: publication PMC6441337 (Journal of controlled release : official journal of the …, 2018)

What was measured:
[1] = cited from earlier work
[2] = system: advanced LUAD tumors; conditions: cited from earlier work
[3] = system: intestinal mucosa; experiment: Intestinal toxicity by histopathological scoring; assay type: in vivo; conditions: mice, oral, 10 mg/kg/d over 7 days
How it was run: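 Mice given free test compound or cyclodextrin complexes orally at 10 mg/kg/d for 7 days; PBS group included. Intestine fixed in 10% formalin for 24 h, paraffin-embedded, sectioned at 5 μm and H&E stained. Duodenum examined at 20×. Mucosal damage graded: grade 0, normal villi; grade 1, subepithelial Gruenhagen's space at villus tips; higher grades follow.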

[4] = system: Caco-2 monolayers; experiment: Caco-2 permeability assay; assay type: in vitro ADME, Human
How it was run: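 Caco-2 cells grown in EMEM with 20% FBS and 1% PenStrep, then seeded on inserts for ~20 days to form confluent monolayers. Free test compound or its cyclodextrin complexes added apically; transport followed over 2 h, plus basolateral-to-apical for efflux. Controls: ranitidine (low), warfarin (high), talinolol (P-gp). Papp = (dQ/dt)/(C0×A); efflux ratio = Papp(B→A)/Papp(A→B). Integrity by TEER with lucifer yellow transport.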

[5] = system: intestine; conditions: mouse, in vivo, 10 mg/kg; cited from earlier work

SMILES: Cc1cc(-c2ncc(CC(=O)Nc3ccc(-c4cnccn4)cn3)cc2C)ccn1 [LGK974]
- solubility in aqueous environments [1]: poorly soluble
- effect in mice with advanced LUAD tumors [2]: suppressed Wnt target genes, inhibited tumor growth and proliferation, and extended survival
- intestinal mucosal damage (histopathological scoring) [3]: Intestinal mucosal damage was observed
- permeability across Caco-2 monolayers ([4]; A → B and B → A, 2 h): high permeability
- transepithelial electrical resistance (TEER) after treatment ([4]; Caco-2 monolayers, 2 h treatment): did not decrease significantly
- intestinal toxicity on oral administration [5]: induces intestinal toxicity
